Experimental data: ChEMBL document CHEMBL2203259, “Antioxidant glucosylated caffeoylquinic acid derivatives in the invasive tropical soda apple, Solanum viarum” (J Nat Prod, 2012)
Activity calls are given as the source filed them. The rule behind the calls is not given here.

Assays:
Assay type in all cases: functional
[1] = Antioxidant activity assessed as trolox equivalents of ABTS radical scavenging activity at 10 mins by TEAC assay
How it was run: (§1)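 ABTS•+ scavenging run per an earlier published method. Standard curve built from six 1:2 serial dilutions of a 500 μg/mL stock solution. Activity expressed as Trolox equivalent antioxidant capacity (TEAC), read at 5 min intervals from 0 to 40 min after starting incubation with the radical. Seven technical replicates.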

[2] = Antioxidant activity assessed as trolox equivalents of ABTS radical scavenging activity at 40 mins by TEAC assay; how it was run: as §1
[3] = Antioxidant activity assessed as trolox equivalents of ABTS radical scavenging activity at 15 mins by TEAC assay; how it was run: as §1
[4] = Antioxidant activity assessed as trolox equivalents of ABTS radical scavenging activity at 20 mins by TEAC assay; how it was run: as §1
[5] = Antioxidant activity assessed as trolox equivalents of ABTS radical scavenging activity at 0 min by TEAC assay; how it was run: as §1
[6] = Antioxidant activity assessed as trolox equivalents of ABTS radical scavenging activity at 35 mins by TEAC assay; how it was run: as §1
[7] = Antioxidant activity assessed as trolox equivalents of ABTS radical scavenging activity at 25 mins by TEAC assay; how it was run: as §1
[8] = tested on: Radical scavenging activity; assay: Antioxidant activity assessed as DPPH radical scavenging activity
[9] = Antioxidant activity assessed as trolox equivalents of ABTS radical scavenging activity at 5 mins by TEAC assay; how it was run: as §1
[10] = Antioxidant activity assessed as trolox equivalents of ABTS radical scavenging activity at 30 mins by TEAC assay; how it was run: as §1

O=C(/C=C/c1ccc(O)c(O)c1)O[C@@H]1C[C@](O)(C(=O)O)C[C@@H](O)[C@H]1O
Activity [1]: 1.85 | Activity [2]: 2.56 | Activity [3]: 2.1 | Activity [4]: 2.26 | Activity [5]: -0.31 | Activity [6]: 2.5 | Activity [7]: 2.49 | Activity [8]: Active | Activity [9]: 1.61 | Activity [10]: 2.42

O=C(/C=C/c1ccc(O[C@@H]2O[C@H](COC(=O)[C@]3(O)C[C@@H](O)[C@@H](O)[C@H](OC(=O)/C=C/c4ccc(O)c(O)c4)C3)[C@@H](O)[C@H](O)[C@H]2O)c(O)c1)O[C@@H]1C[C@](O)(C(=O)O)C[C@@H](O)[C@H]1O
Activity [1]: 3.01 | Activity [2]: 3.89 | Activity [3]: 3.18 | Activity [4]: 3.64 | Activity [5]: 1.51 | Activity [6]: 3.81 | Activity [7]: 3.73 | Activity [8]: Active | Activity [9]: 2.71 | Activity [10]: 3.71

O=C(O)CC(=O)O[C@@H]1C[C@@](O)(C(=O)O)C[C@@H](OC(=O)/C=C/c2ccc(O[C@@H]3O[C@H](COC(=O)[C@]4(O)C[C@@H](O)[C@@H](O)[C@H](OC(=O)/C=C/c5ccc(O)c(O)c5)C4)[C@@H](O)[C@H](O)[C@H]3O)c(O)c2)[C@@H]1O
Activity [1]: 1.85 | Activity [2]: 2.56 | Activity [3]: 2.1 | Activity [4]: 2.26 | Activity [5]: -0.31 | Activity [6]: 2.5 | Activity [7]: 2.49 | Activity [8]: Active | Activity [9]: 1.61 | Activity [10]: 2.42
